{"data": "Measured values gathered from unrelated publications", "MAL12": "Alpha-glucosidase MAL12 (MAL12, Saccharomyces cerevisiae S288c, UniProt P53341)", "note": "Compare with care: the assays were run in different laboratories."}
{"Structure (SMILES)": "C=C1CC[C@]2(C(=O)O[C@@H]3O[C@H](CO[C@@H]4O[C@H](CO)[C@@H](O[C@@H]5O[C@@H](C)[C@H](O)[C@@H](O)[C@H]5O)[C@H](O)[C@H]4O)[C@@H](O)[C@H](O)[C@H]3O)CC[C@]3(C)C(=CC[C@@H]4[C@@]5(C)CC[C@H](O[C@@H]6OC[C@H](O)[C@H](O)[C@H]6O[C@@H]6O[C@@H](C)[C@H](O)[C@@H](O)[C@H]6O)C(C)(C)[C@@H]5CC[C@]43C)[C@@H]2C1", "target": "MAL12", "observed": "enzyme activity", "mode": "inhibitor", "IC50 [µM]": 0.74}
{"Structure (SMILES)": "NC(=S)N/N=C/c1cc2ccccc2nc1SCc1cn(CC(=O)Nc2cccc([N+](=O)[O-])c2)nn1", "target": "MAL12", "observed": "enzyme activity", "mode": "inhibitor", "IC50 [µM]": 217}
{"Structure (SMILES)": "Cc1ccc2[nH]c(=O)c(CNC3CCCCC3)cc2c1", "target": "Alpha-1A adrenergic receptor (ADRA1A, Homo sapiens, UniProt P35348, M292L)", "observed": "calcium signal", "mode": "antagonist", "IC50 [µM]": 11}
{"Structure (SMILES)": "CC(C)C[C@H](NC(=O)[C@H](Cc1ccccc1)NC(=O)OCc1ccccc1)C(=O)C=O", "target": "Cathepsin S (CTSS, Homo sapiens, UniProt P25774)", "observed": "enzyme activity", "mode": "inhibitor", "method": "fluorescence", "IC50 [µM]": 0.15}
{"Structure (SMILES)": "Cn1c(=O)c2c(ncn2C)n(C)c1=O", "target": "Solute carrier family 22 member 6 (SLC22A6, Homo sapiens, UniProt Q4U2R8)", "observed": "transporter uptake", "mode": "inhibitor", "method": "radiometric", "notes": "oocytes", "IC50 [µM]": 155}
{"Structure (SMILES)": "CC(=O)OC[C@H]1O[C@@H](OC[C@H]2O[C@@H](OC(=O)[C@]34CCC(C)(C)C[C@H]3C3=CC[C@@H]5[C@@]6(C)CC[C@H](O[C@@H]7OC[C@H](O)[C@H](O)[C@H]7O[C@@H]7O[C@H](CO)[C@@H](O)[C@H](O)[C@H]7O)C(C)(C)[C@@H]6CC[C@@]5(C)[C@]3(C)CC4)[C@H](O)[C@@H](O)[C@@H]2O)[C@H](O)[C@@H](O)[C@@H]1O[C@@H]1O[C@@H](C)[C@H](O)[C@@H](O)[C@H]1O", "target": "MAL12", "observed": "enzyme activity", "mode": "inhibitor", "IC50 [µM]": 0.75}
{"Structure (SMILES)": "Cc1ccc2oc(=O)cc(NCCO)c2c1", "target": "Alpha-1A adrenergic receptor (ADRA1A, Homo sapiens, UniProt P35348, I178V/M292L)", "observed": "calcium signal", "mode": "antagonist", "IC50 [µM]": 324}
{"Structure (SMILES)": "COc1cc(C(c2c(O)c3ccccc3oc2=O)c2c(O)c3ccccc3oc2=O)ccc1OCc1cn(CC(=O)Nc2cccc([N+](=O)[O-])c2)nn1", "target": "MAL12", "observed": "enzyme activity", "mode": "inhibitor", "method": "absorbance", "IC50 [µM]": 16.3}
{"Structure (SMILES)": "CC1(C)CC[C@]2(C(=O)O)CC[C@]3(C)C(=CC[C@@H]4[C@@]5(C)CC[C@H](O[C@@H]6O[C@H](C(=O)O)[C@@H](O)[C@H](O)[C@H]6O)C(C)(C)[C@@H]5CC[C@]43C)[C@@H]2C1", "target": "MAL12", "observed": "enzyme activity", "mode": "inhibitor", "IC50 [µM]": 0.69}
{"Structure (SMILES)": "C[C@@H](OC(C)(C)C)[C@H](NC(=O)OCc1ccccc1)C(=O)N[C@@H](CC1CCCCC1)C(=O)NN(CCC(N)=O)C(=O)C(Cl)Cl", "target": "Replicase polyprotein 1ab, main protease (rep, Severe acute respiratory syndrome coronavirus 2, UniProt P0DTD1)", "observed": "enzyme activity", "mode": "inhibitor", "notes": "with preincubation", "IC50 [µM]": 0.068}
{"Structure (SMILES)": "Cc1ccccc1NC(=O)Cn1cc(CSc2nc3ccccc3cc2/C=N/NC(N)=S)nn1", "target": "MAL12", "observed": "enzyme activity", "mode": "inhibitor", "IC50 [µM]": 354}
{"Structure (SMILES)": "COc1cc(C(c2c(O)c3ccccc3oc2=O)c2c(O)c3ccccc3oc2=O)ccc1OCc1cn(CC(=O)Nc2cccc(Cl)c2)nn1", "target": "MAL12", "observed": "enzyme activity", "mode": "inhibitor", "method": "absorbance", "IC50 [µM]": 85.4}
{"Structure (SMILES)": "NC(=S)N/N=C/c1cc2ccccc2nc1SCc1cn(CC(=O)Nc2ccc([N+](=O)[O-])cc2)nn1", "target": "MAL12", "observed": "enzyme activity", "mode": "inhibitor", "IC50 [µM]": 559}
{"Structure (SMILES)": "COc1cc(C(c2c(O)c3ccccc3oc2=O)c2c(O)c3ccccc3oc2=O)ccc1OCc1cn(CC(=O)Nc2ccc(C)cc2)nn1", "target": "MAL12", "observed": "enzyme activity", "mode": "inhibitor", "method": "absorbance", "IC50 [µM]": 41.1}
{"Structure (SMILES)": "COc1ccc(NC(=O)Cn2cc(CSc3nc4ccccc4cc3/C=N/NC(N)=S)nn2)cc1", "target": "MAL12", "observed": "enzyme activity", "mode": "inhibitor", "IC50 [µM]": 192}
{"Structure (SMILES)": "C[C@@H]1O[C@@H](O[C@H]2[C@H](O)[C@@H](O)[C@H](OC[C@H]3O[C@@H](OC(=O)[C@]45CCC(C)(C)C[C@H]4C4=CC[C@@H]6[C@@]7(C)CC[C@H](O[C@@H]8OC[C@H](O)[C@H](O)[C@H]8O[C@@H]8O[C@H](CO)[C@@H](O)[C@H](O)[C@H]8O)C(C)(C)[C@@H]7CC[C@@]6(C)[C@]4(C)CC5)[C@H](O)[C@@H](O)[C@@H]3O)O[C@@H]2CO)[C@H](O)[C@H](O)[C@H]1O", "target": "MAL12", "observed": "enzyme activity", "mode": "inhibitor", "IC50 [µM]": 0.61}
{"Structure (SMILES)": "NC(=S)N/N=C/c1cc2ccccc2nc1SCc1cn(CC(=O)Nc2ccccc2)nn1", "target": "MAL12", "observed": "enzyme activity", "mode": "inhibitor", "IC50 [µM]": 379}
{"Structure (SMILES)": "C[C@@H]1O[C@@H](O[C@H]2[C@H](O[C@H]3CC[C@]4(C)[C@H]5CC=C6[C@@H]7CC(C)(C)CC[C@]7(C(=O)O[C@@H]7O[C@H](CO[C@@H]8O[C@H](CO)[C@@H](O[C@@H]9O[C@@H](C)[C@H](O)[C@@H](O)[C@H]9O)[C@H](O)[C@H]8O)[C@@H](O)[C@H](O)[C@H]7O)CC[C@@]6(C)[C@]5(C)CC[C@H]4C3(C)C)OC[C@H](O)[C@@H]2O)[C@H](O)[C@H](O)[C@H]1O", "target": "MAL12", "observed": "enzyme activity", "mode": "inhibitor", "IC50 [µM]": 0.47}
{"Structure (SMILES)": "NC(=S)N/N=C/c1cc2ccccc2nc1SCc1cn(CC(=O)Nc2ccc(Br)cc2)nn1", "target": "MAL12", "observed": "enzyme activity", "mode": "inhibitor", "IC50 [µM]": 434}
{"Structure (SMILES)": "COc1cc(C(c2c(O)c3ccccc3oc2=O)c2c(O)c3ccccc3oc2=O)ccc1OCc1cn(CC(=O)Nc2ccc(C)cc2C)nn1", "target": "MAL12", "observed": "enzyme activity", "mode": "inhibitor", "method": "absorbance", "IC50 [µM]": 20.2}
